According to ChEMBL document CHEMBL3826892, “Second-Generation Phenylthiazole Antibiotics with Enhanced Pharmacokinetic Properties” (J Med Chem, 2016):
Values after ≈ are worked out from the molar mass of the structure shown.

Columns and labels:
Staphylococcus aureus [1] = assay: Antimicrobial activity against methicillin-resistant Staphylococcus aureus RCMB 2658 clinical isolate after 20 hrs by broth microdilution method; format: functional; conditions: RCMB 2658, 20 h
Outline: (§1)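 CLSI broth microdilution in cation-adjusted Mueller Hinton broth. Compounds were serially diluted in triplicate and plates held at 37 °C for 20 h. MIC was taken by eye as the lowest concentration with no visible growth, and the average of the triplicate determinations is reported.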

[2] = Aqueous solubility of the compound in PBS after 2 hrs by turbidity assay; format: physicochemical
Outline: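 Serial dilutions were made […] and diluted 100-fold into PBS. After 2 h, turbidity was read at 540 nm with pre-addition background subtracted. Turbidity was taken as absorbance > blank mean + 3 SD. Solubility limit is the highest concentration with no turbidity.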

[3] = Apparent permeability across apical to basolateral side in human Caco2 cells at pH 6.5 after 2 hrs by LC/MS/MS analysis; format: ADME, cell-based; conditions: Caco-2, pH 6.5
Outline: (§2)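 Caco-2 cells were grown and differentiated for 3 weeks, fed every 2 days. Compound was added to the apical or basolateral side and measured on the opposite side after 2 h by LC/MS/MS. Apical buffer was pH 6.5 transport buffer (glucose, 10 mM HEPES, HBSS) with 100 μM Lucifer yellow; basolateral buffer was pH 7.4. Lucifer yellow fluorescence checked monolayer integrity. Papp = (dQ/dt)/C₀A; efflux ratio = Papp(B→A)/Papp(A→B).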

[4] = Cmax in Sprague-Dawley rat plasma at 50 mg/kg administered via oral gavage measured 24 hrs post dose by LC/MS/MS analysis; format: ADME, organism-based; design: dose 50 mg/kg, route oral
Outline: (§3)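 Male naive Sprague-Dawley rats (n = 3) received a single 50 mg/kg oral gavage dose in 5% ethanol, 45% PEG 400, 50% water. Blood was collected into EDTA-K2 tubes over 24 h post dose. Plasma was protein-precipitated with acetonitrile and parent was quantified by LC/MS/MS to derive PK parameters.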

Rattus norvegicus [5] = assay: Elimination rate constant in Sprague-Dawley rat plasma at 50 mg/kg administered via oral gavage by LC/MS/MS analysis; format: ADME, organism-based; conditions: in vivo; outline: as §3
Staphylococcus aureus [6] = assay: Bactericidal activity against methicillin-sensitive Staphylococcus aureus NRS72 clinical isolate after 20 hrs by broth microdilution method; format: functional; conditions: NRS72, 20 h
Staphylococcus aureus [7] = assay: Antimicrobial activity against vancomycin-resistant Staphylococcus aureus 10 clinical isolate after 20 hrs by broth microdilution method; format: functional; conditions: isolate 10, 20 h; outline: as §1
Staphylococcus aureus [8] = assay: Antimicrobial activity against methicillin-resistant Staphylococcus aureus USA100 NRS382 clinical isolate after 20 hrs by broth microdilution method; format: functional; conditions: USA100 NRS382, 20 h; outline: as §1
Enterococcus faecium [9] = assay: Bactericidal activity against vancomycin-resistant Enterococcus faecium ATCC 700221 after 20 hrs by broth microdilution method; format: functional; conditions: ATCC 700221, 20 h
[10] = Mean residence time in Sprague-Dawley rat plasma at 50 mg/kg administered via oral gavage measured 24 hrs post dose by LC/MS/MS analysis; format: ADME, organism-based; outline: as §3
Staphylococcus aureus [11] = assay: Bactericidal activity against methicillin-resistant Staphylococcus aureus NRS119 clinical isolate after 20 hrs by broth microdilution method; format: functional; conditions: NRS119, 20 h
Staphylococcus aureus [12] = assay: Antimicrobial activity against methicillin-resistant Staphylococcus aureus USA200 NRS383 clinical isolate after 20 hrs by broth microdilution method; format: functional; conditions: USA200 NRS383, 20 h; outline: as §1
Staphylococcus aureus [13] = assay: Antimicrobial activity against methicillin-resistant Staphylococcus aureus USA300 NRS384 clinical isolate after 20 hrs by broth microdilution method; format: functional; conditions: USA300 NRS384, 20 h; outline: as §1
Staphylococcus aureus [14] = assay: Antimicrobial activity against methicillin-resistant Staphylococcus aureus NRS119 clinical isolate after 20 hrs by broth microdilution method; format: functional; conditions: NRS119, 20 h; outline: as §1
[15] = Tmax in Sprague-Dawley rat plasma at 50 mg/kg administered via oral gavage measured 24 hrs post dose by LC/MS/MS analysis; format: ADME, organism-based; outline: as §3
[16] = Total AUC in Sprague-Dawley rat plasma at 50 mg/kg administered via oral gavage measured 24 hrs post dose by LC/MS/MS analysis; format: ADME, organism-based; design: dose 50 mg/kg, route oral, time AUCmax; outline: as §3
Staphylococcus aureus [17] = assay: Bactericidal activity against methicillin-resistant Staphylococcus aureus USA200 NRS383 clinical isolate after 20 hrs by broth microdilution method; format: functional; conditions: USA200 NRS383, 20 h
Rattus norvegicus [18] = assay: Half life in Sprague-Dawley rat plasma at 50 mg/kg administered via oral gavage measured 24 hrs post dose by LC/MS/MS analysis; format: ADME, organism-based; conditions: in vivo; outline: as §3
Staphylococcus aureus [19] = assay: Antimicrobial activity against methicillin-sensitive Staphylococcus aureus NRS72 clinical isolate after 20 hrs by broth microdilution method; format: functional; conditions: NRS72, 20 h; outline: as §1
Enterococcus faecium [20] = assay: Antimicrobial activity against vancomycin-resistant Enterococcus faecium ATCC 700221 after 20 hrs by broth microdilution method; format: functional; conditions: ATCC 700221, 20 h; outline: as §1
Staphylococcus aureus [21] = assay: Bactericidal activity against vancomycin-resistant Staphylococcus aureus 10 clinical isolate after 20 hrs by broth microdilution method; format: functional; conditions: isolate 10, 20 h
[22] = Ratio of non toxic dose for cytotoxicity against human HaCaT cells to MIC for methicillin-resistant Staphylococcus aureus RCMB 2658 clinical isolate; format: toxicity, cell-based
Outline: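 HaCaT keratinocytes in DMEM with 10% FBS at 37 °C, 5% CO2, exposed for 2 h to 8–256 μg/mL, then MTS read-out. Viability is given as a percentage of the DMSO control, in triplicate. The highest non-toxic concentration is divided by the MRSA MIC.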

[23] = AUClast in Sprague-Dawley rat plasma at 50 mg/kg administered via oral gavage measured 24 hrs post dose by LC/MS/MS analysis; format: ADME, organism-based; design: dose 50 mg/kg, time 0 - last, route oral; outline: as §3
[24] = Efflux ratio of apparent permeability from basolateral to apical side over apical to basolateral side in human Caco2 cells after 2 hrs by LC/MS/MS analysis; format: ADME, cell-based; conditions: Caco-2; outline: as §2
Staphylococcus aureus [25] = assay: Antimicrobial activity against methicillin-resistant Staphylococcus aureus USA400 NRS123 clinical isolate after 20 hrs by broth microdilution method; format: functional; conditions: USA400 NRS123, 20 h; outline: as §1
Staphylococcus aureus [26] = assay: Bactericidal activity against methicillin-resistant Staphylococcus aureus USA300 NRS384 clinical isolate after 20 hrs by broth microdilution method; format: functional; conditions: USA300 NRS384, 20 h
HaCaT = assay: Cytotoxicity against human HaCaT cells assessed as cell viability up to 64 ug/ml after 2 hrs by MTS assay; format: cell-based
Outline: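 HaCaT keratinocytes were grown in DMEM with 10% FBS at 37 °C, 5% CO₂. They were exposed in triplicate to 8–256 μg/mL for 2 h, then MTS was added. Background-corrected absorbance was expressed as % viability relative to a DMSO vehicle control.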

[27] = Apparent permeability across basolateral to apical side in human Caco2 cells at pH 7.4 after 2 hrs by LC/MS/MS analysis; conditions: Caco-2, pH 7.4
Staphylococcus aureus [28] = assay: Bactericidal activity against methicillin-resistant Staphylococcus aureus USA300 assessed as time required to reduce bacterial inoculum to zero colony forming units at 3 times MIC by time kill assay; format: functional
Outline: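 Samples taken at 2, 4, 6, 8, 10, 12 and 24 h were serially diluted in PBS and plated on trypticase soy agar. Viable CFU/mL were counted after at least 16 h at 37 °C.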

Staphylococcus aureus [29] = assay: Bactericidal activity against methicillin-resistant Staphylococcus aureus USA400 NRS123 clinical isolate after 20 hrs by broth microdilution method; format: functional; conditions: USA400 NRS123, 20 h
Staphylococcus aureus [30] = assay: Bactericidal activity against methicillin-resistant Staphylococcus aureus USA100 NRS382 clinical isolate after 20 hrs by broth microdilution method; format: functional; conditions: USA100 NRS382, 20 h
Staphylococcus aureus [31] = assay: Potency index, ratio of vancomycin MIC to compound MIC for methicillin-resistant Staphylococcus aureus RCMB 2658 clinical isolate; format: functional

## CCCCc1ccc(-c2nc(C)c(-c3ccn4ncnc4n3)s2)cc1
Staphylococcus aureus [1]
  MIC: > 25 µg/mL

## Cc1nc(-c2ccc(/C=C/C3CCCC3)cc2)sc1-c1ccnc(N)n1
Staphylococcus aureus [1]
  MIC: 3.12 µg/mL (≈ 8.61 µM)

## CCCCc1ccc(-c2nc(C)c(-c3ccnc(NC#N)n3)s2)cc1
Staphylococcus aureus [1]
  MIC: 18.7 µg/mL (≈ 53.5 µM)

## Cc1nc(-c2ccc(-c3ccoc3)cc2)sc1-c1ccnc(N)n1
Staphylococcus aureus [1]
  MIC: 7.8 µg/mL (≈ 23.3 µM)
[2]
  solubility kinetic at 2 h: 13 µM (≈ 4.35 µg/mL)

## Cc1nc(-c2ccc(I)cc2)sc1-c1ccnc(N)n1
Staphylococcus aureus [1]
  MIC: > 25 µg/mL

## CCCCc1ccc(-c2nc(C)c(-c3ccnc(-n4cccn4)n3)s2)cc1
Staphylococcus aureus [1]
  MIC: > 25 µg/mL

## CCCCc1ccc(-c2nc(C)c(-c3ccnc(NN)n3)s2)cc1
[3]
  Papp A→B at 2 h: 1.6 ×10⁻⁶ cm/s
[4]
  Cmax: 9330 ng/mL
Staphylococcus aureus [1]
  MIC: 0.4 µg/mL (≈ 1.18 µM)
Rattus norvegicus [5]
  Kel: 0.19 h⁻¹
Staphylococcus aureus [6]
  MBC: 8 µg/mL (≈ 23.6 µM)
Staphylococcus aureus [7]
  MIC: 1 µg/mL (≈ 2.95 µM)
Staphylococcus aureus [8]
  MIC: 2 µg/mL (≈ 5.89 µM)
Enterococcus faecium [9]
  MBC: 8 µg/mL (≈ 23.6 µM)
[10]
  MRT: 7.74 h
Staphylococcus aureus [11]
  MBC: 2 µg/mL (≈ 5.89 µM)
Staphylococcus aureus [12]
  MIC: 2 µg/mL (≈ 5.89 µM)
Staphylococcus aureus [13]
  MIC: 2 µg/mL (≈ 5.89 µM)
Staphylococcus aureus [14]
  MIC: 2 µg/mL (≈ 5.89 µM)
[15]
  Tmax: 4.67 h
[16]
  AUC at 24 h: 100000 ng·h/mL
Staphylococcus aureus [17]
  MBC: 2 µg/mL (≈ 5.89 µM)
Rattus norvegicus [18]
  t1/2: 8.24 h
Staphylococcus aureus [19]
  MIC: 2 µg/mL (≈ 5.89 µM)
Enterococcus faecium [20]
  MIC: 2 µg/mL (≈ 5.89 µM)
Staphylococcus aureus [21]
  MBC: 2 µg/mL (≈ 5.89 µM)
[22]
  selectivity ratio: 160
[23]
  AUC(0-t) at 24 h: 83200 ng·h/mL
[24]
  efflux ratio at 2 h: 1.8
Staphylococcus aureus [25]
  MIC: 2 µg/mL (≈ 5.89 µM)
Staphylococcus aureus [26]
  MBC: 2 µg/mL (≈ 5.89 µM)
HaCaT
  Activity: Non-toxic
[27]
  Papp B→A at 2 h: 2.8 ×10⁻⁶ cm/s
Staphylococcus aureus [28]
  Time: 2 h
Staphylococcus aureus [29]
  MBC: 2 µg/mL (≈ 5.89 µM)
Staphylococcus aureus [30]
  MBC: 4 µg/mL (≈ 11.8 µM)
[2]
  solubility kinetic at 2 h: 55 µM (≈ 18.7 µg/mL)

## Cc1nc(-c2ccc(C3=CCC(C)C3)cc2)sc1-c1ccnc(N)n1 (stereo not drawn)
Staphylococcus aureus [1]
  MIC: 3.8 µg/mL (≈ 10.9 µM)

## Cc1nc(-c2ccc(C=C3CCCCC3)cc2)sc1-c1ccnc(N)n1
Staphylococcus aureus [1]
  MIC: 1.56 µg/mL (≈ 4.3 µM)

## Cc1nc(-c2ccc(-c3ccco3)cc2)sc1-c1ccnc(N)n1
Staphylococcus aureus [1]
  MIC: 8.7 µg/mL (≈ 26 µM)
[2]
  solubility kinetic at 2 h: 14 µM (≈ 4.68 µg/mL)

## Cc1nc(-c2ccc(C3=CCCCC3)cc2)sc1-c1ccnc(N)n1
Staphylococcus aureus [1]
  MIC: 0.78 µg/mL (≈ 2.24 µM)
Staphylococcus aureus [31]
  Ratio: 1
[2]
  solubility kinetic at 2 h: 37 µM (≈ 12.9 µg/mL)

## CCCCc1ccc(-c2nc(C)c(-c3ccnc(NC(N)=S)n3)s2)cc1
Staphylococcus aureus [1]
  MIC: > 25 µg/mL

## Cc1nc(-c2ccc(C3=CCCCCC3)cc2)sc1-c1ccnc(N)n1
Staphylococcus aureus [1]
  MIC: 3.12 µg/mL (≈ 8.61 µM)

## CC(=O)NC[C@H]1CN(c2ccc(N3CCOCC3)c(F)c2)C(=O)O1 [LINEZOLID]
Staphylococcus aureus [6]
  MBC: 2 µg/mL (≈ 5.93 µM)
Staphylococcus aureus [7]
  MIC: 1 µg/mL (≈ 2.96 µM)
Staphylococcus aureus [8]
  MIC: 1 µg/mL (≈ 2.96 µM)
Enterococcus faecium [9]
  MBC: 32 µg/mL (≈ 94.9 µM)
Staphylococcus aureus [11]
  MBC: > 64 µg/mL
Staphylococcus aureus [12]
  MIC: 1 µg/mL (≈ 2.96 µM)
Staphylococcus aureus [13]
  MIC: 1 µg/mL (≈ 2.96 µM)
Staphylococcus aureus [14]
  MIC: 32 µg/mL (≈ 94.9 µM)
Staphylococcus aureus [17]
  MBC: 32 µg/mL (≈ 94.9 µM)
Staphylococcus aureus [19]
  MIC: 1 µg/mL (≈ 2.96 µM)
Enterococcus faecium [20]
  MIC: 1 µg/mL (≈ 2.96 µM)
Staphylococcus aureus [21]
  MBC: 2 µg/mL (≈ 5.93 µM)
Staphylococcus aureus [25]
  MIC: 1 µg/mL (≈ 2.96 µM)
Staphylococcus aureus [26]
  MBC: 4 µg/mL (≈ 11.9 µM)
Staphylococcus aureus [29]
  MBC: 16 µg/mL (≈ 47.4 µM)
Staphylococcus aureus [30]
  MBC: 8 µg/mL (≈ 23.7 µM)
